Source: ChEMBL document CHEMBL1122773 (1984)
Values after ≈ are worked out from the molar mass of the structure shown.

Assays:
Mus musculus [1] = experiment: Bioactivity in abscess, in Bacteroides fragilis infected mice following subcutaneous dose of 200 mg/kg after 15 mins of bleeding; format: functional
Summary of the method: (§1)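 On day 7 post-infection, groups of five mice were given a single 200 mg/kg subcutaneous dose and killed at set times. Blood was taken by cardiac puncture and abscesses were excised. Activity was measured by standard microbiological assay.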

[2] = In vitro antibacterial activity against the aerobic […] I(Strain UC no.41); format: functional
Summary of the method: (§2)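 Broth microdilution in brain/heart infusion broth with twofold drug dilutions. Inoculum was a standardized suspension giving 10⁵ viable cells/mL final. Plates were incubated 20 h at 37 °C. MIC (mcg/mL) = lowest concentration with no visible growth.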

Staphylococcus aureus [3] = experiment: In vitro antibacterial activity against the aerobic Staphylococcus aureus (Strain UC no.6692); format: functional; summary of the method: as §2
Pseudomonas aeruginosa = experiment: In vitro antibacterial activity against the aerobic Pseudomonas aeruginosa (Strain UC no.95); format: functional; summary of the method: as §2
Staphylococcus aureus [4] = experiment: In vitro antibacterial activity against the aerobic Staphylococcus aureus (Strain UC no.76); format: functional; summary of the method: as §2
Escherichia coli = experiment: In vitro antibacterial activity against the aerobic Escherichia coli (Strain UC no.45); format: functional; summary of the method: as §2
Staphylococcus aureus [5] = experiment: In vitro antibacterial activity against the aerobic Staphylococcus aureus (Strain UC no.6686); format: functional; summary of the method: as §2
Staphylococcus aureus [6] = experiment: In vitro antibacterial activity against the aerobic Staphylococcus aureus (Strain UC no.746); format: functional; summary of the method: as §2
[7] = In vitro antibacterial activity against the aerobic Salmonella schottmuelleri (Strain UC no.126); format: functional; summary of the method: as §2
Mus musculus [8] = experiment: Bioactivity in blood, in Bacteroides fragilis infected mice following subcutaneous dose of 200 mg/kg after 45 mins of bleeding; format: functional; summary of the method: as §1
Staphylococcus aureus [9] = experiment: In vitro antibacterial activity against the aerobic Staphylococcus aureus (Strain UC no.571); format: functional; summary of the method: as §2
Mus musculus [10] = experiment: Bioactivity in blood, in Bacteroides fragilis infected mice following subcutaneous dose of 200 mg/kg after 120 mins of bleeding; format: functional; summary of the method: as §1
Staphylococcus aureus [11] = experiment: In vitro antibacterial activity against the aerobic Staphylococcus aureus (Strain UC no.6688); format: functional; summary of the method: as §2
Mus musculus [12] = experiment: Bioactivity in abscess, in Bacteroides fragilis infected mice following subcutaneous dose of 200 mg/kg after 90 mins of bleeding; format: functional; summary of the method: as §1
Proteus vulgaris = experiment: In vitro antibacterial activity against the aerobic Proteus vulgaris (Strain UC no.93); format: functional; summary of the method: as §2
Mus musculus [13] = experiment: Bioactivity in blood, in Bacteroides fragilis infected mice following subcutaneous dose of 200 mg/kg after 60 mins of bleeding; format: functional; summary of the method: as §1
Staphylococcus aureus [14] = experiment: In vitro antibacterial activity against the aerobic Staphylococcus aureus (Strain UC no.6689); format: functional; summary of the method: as §2
Mus musculus [15] = experiment: Bioactivity in abscess, in Bacteroides fragilis infected mice following subcutaneous dose of 200 mg/kg after 45 mins of bleeding; format: functional; summary of the method: as §1
Mus musculus [16] = experiment: Bioactivity in abscess, in Bacteroides fragilis infected mice following subcutaneous dose of 200 mg/kg after 150 mins of bleeding; format: functional; summary of the method: as §1
[17] = tested on: Peptoniphilus asaccharolyticus; experiment: In vitro antibacterial activity against the anaerobic Peptoccus aerogenes (Strain UC no.6319); format: functional
Summary of the method: (§3)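 Agar dilution with serial twofold drug dilutions in Schaedler broth mixed into molten Wilkens-Chalgren agar. Plates prereduced 3 h under 85% N2/10% H2/5% CO2. Strains grown 48 h on Schaedler agar, suspended to 0.5 McFarland, and 0.001 mL spotted by replicator. All steps done anaerobically. Incubation 48 h at 37 °C. MIC is the least drug inhibiting growth; a faint film or fewer than three colonies scored negative.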

Mus musculus [18] = experiment: Bioactivity in blood, in Bacteroides fragilis infected mice following subcutaneous dose of 200 mg/kg after 90 mins of bleeding; format: functional; summary of the method: as §1
Mus musculus [19] = experiment: Bioactivity in blood, in Bacteroides fragilis infected mice following subcutaneous dose of 200 mg/kg after 360 mins of bleeding; format: functional; summary of the method: as §1
Staphylococcus aureus [20] = experiment: In vitro antibacterial activity against the aerobic Staphylococcus aureus (Strain UC no.6691); format: functional; summary of the method: as §2
Staphylococcus aureus [21] = experiment: In vitro antibacterial activity against the aerobic Staphylococcus aureus (Strain UC no.6696); format: functional; summary of the method: as §2
Clostridium cadaveris = experiment: In vitro antibacterial activity against the anaerobic Clostridium cadaveris (Strain UC no.6510); format: functional; summary of the method: as §3
Mus musculus [22] = experiment: Bioactivity in abscess, in Bacteroides fragilis infected mice following subcutaneous dose of 200 mg/kg after 120 mins of bleeding; format: functional; summary of the method: as §1
Staphylococcus aureus [23] = experiment: In vitro antibacterial activity for minimum inhibition concentration (MIC) required to inhibit growth of Staphylococcus aureus; format: functional
Summary of the method: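 Broth microdilution in brain/heart infusion broth, inoculated with a standardized suspension to a final 10^5 viable cells/mL. Incubation 20 h at 37 °C. MIC read as the lowest concentration preventing visible growth.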

Mus musculus [24] = experiment: Bioactivity in blood, in Bacteroides fragilis infected mice following subcutaneous dose of 200 mg/kg after 15 mins of bleeding; format: functional; summary of the method: as §1
Staphylococcus aureus [25] = experiment: In vitro antibacterial activity against the aerobic Staphylococcus aureus (Strain UC no.6695); format: functional; summary of the method: as §2
Streptococcus pyogenes = experiment: In vitro antibacterial activity against the aerobic Streptococcus pyogenes (Strain UC no.152)
Staphylococcus aureus [26] = experiment: In vitro antibacterial activity against the aerobic Staphylococcus aureus (Strain UC no.6693); format: functional; summary of the method: as §2
Staphylococcus aureus [27] = experiment: In vitro antibacterial activity against the aerobic Staphylococcus aureus (Strain UC no.6675); format: functional; summary of the method: as §2
Staphylococcus aureus [28] = experiment: In vitro antibacterial activity against the aerobic Staphylococcus aureus (Strain UC no.570); format: functional; summary of the method: as §2
Clostridium tetani = experiment: In vitro antibacterial activity against the anaerobic Clostridium tetani(Strain UC no.6521); format: functional
Summary of the method: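 Agar dilution under anaerobic conditions. Serial twofold drug dilutions in Schaedler broth were mixed with molten Wilkins-Chalgren agar. Plates were prereduced 3 h (85% N2, 10% H2, 5% CO2). Strains were grown 48 h on Schaedler agar, suspended to 0.5 McFarland, and 0.001 mL spotted by replicator. Incubation was anaerobic, 37 °C, 48 h.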

Cutibacterium acnes = experiment: In vitro antibacterial activity against the anaerobic Propionibacterium acnes(Strain UC no.6575); format: functional; summary of the method: as §3
[29] = In vitro antibacterial activity against the aerobic […] (Strain UC no.871); format: functional; summary of the method: as §2
Mus musculus [30] = experiment: Bioactivity in abscess, in Bacteroides fragilis infected mice following subcutaneous dose of 200 mg/kg after 30 mins of bleeding; format: functional; summary of the method: as §1
Klebsiella pneumoniae = experiment: In vitro antibacterial activity against the aerobic Klebsiella pneumoniae (Strain UC no.58); format: functional; summary of the method: as §2
[31] = In vitro antibacterial activity against the aerobic […] (Strain UC no.153); format: functional; summary of the method: as §2
Mus musculus [32] = experiment: Bioactivity in blood, in Bacteroides fragilis infected mice following subcutaneous dose of 200 mg/kg after 150 mins of bleeding; format: functional; summary of the method: as §1
Mus musculus [33] = experiment: Bioactivity in blood, in Bacteroides fragilis infected mice following subcutaneous dose of 200 mg/kg after 30 mins of bleeding; format: functional; summary of the method: as §1
Mus musculus [34] = experiment: Bioactivity in abscess, in Bacteroides fragilis infected mice following subcutaneous dose of 200 mg/kg after 360 mins of bleeding; format: functional; summary of the method: as §1
Mus musculus [35] = experiment: Bioactivity in abscess, in Bacteroides fragilis infected mice following subcutaneous dose of 200 mg/kg after 60 mins of bleeding; format: functional; summary of the method: as §1
[36] = In vitro antibacterial activity against the aerobic […] III(Strain UC no.3213); format: functional; summary of the method: as §2
Staphylococcus aureus [37] = experiment: In vitro antibacterial activity against the aerobic Staphylococcus aureus (Strain UC no.6694); format: functional; summary of the method: as §2

CCC[C@@H]1C[C@@H](C(=O)N[C@@H]([C@H]2O[C@H](SC)[C@H](O)[C@@H](O)[C@H]2O)[C@H](C)Cl)N(C)C1 [CLINDAMYCIN]
A (Mus musculus [1]): 16 ug (g of abscess)-1
MIC [2]: < 0.012 µg/mL
MIC (Staphylococcus aureus [3]): > 25 µg/mL
MIC (Pseudomonas aeruginosa): > 25 µg/mL
MIC (Staphylococcus aureus [4]): 0.05 µg/mL (≈ 0.118 µM)
MIC (Escherichia coli): > 25 µg/mL
MIC (Staphylococcus aureus [5]): 0.05 µg/mL (≈ 0.118 µM)
MIC (Staphylococcus aureus [6]): 0.05 µg/mL (≈ 0.118 µM)
MIC [7]: > 25 µg/mL
B (Mus musculus [8]): 17 ug (g of abscess)-1
MIC (Staphylococcus aureus [9]): 0.2 µg/mL (≈ 0.471 µM)
B (Mus musculus [10]): 3 ug (g of abscess)-1
MIC (Staphylococcus aureus [11]): > 25 µg/mL
A (Mus musculus [12]): 13 ug (g of abscess)-1
MIC (Proteus vulgaris): > 25 µg/mL
B (Mus musculus [13]): 12 ug (g of abscess)-1
MIC (Staphylococcus aureus [14]): 0.05 µg/mL (≈ 0.118 µM)
A (Mus musculus [15]): 26 ug (g of abscess)-1
A (Mus musculus [16]): 8 ug (g of abscess)-1
MIC [17]: < 0.03 µg/mL
B (Mus musculus [18]): 4 ug (g of abscess)-1
B (Mus musculus [19]): 0.2 ug (g of abscess)-1
MIC (Staphylococcus aureus [20]): 0.1 µg/mL (≈ 0.235 µM)
MIC (Staphylococcus aureus [21]): 0.1 µg/mL (≈ 0.235 µM)
MIC (Clostridium cadaveris): < 0.03 µg/mL
A (Mus musculus [22]): 9 ug (g of abscess)-1
MIC (Staphylococcus aureus [23]): > 25 µg/mL
B (Mus musculus [24]): 17 ug (g of abscess)-1
MIC (Staphylococcus aureus [25]): 0.1 µg/mL (≈ 0.235 µM)
MIC (Streptococcus pyogenes): < 0.012 µg/mL
MIC (Staphylococcus aureus [26]): 0.05 µg/mL (≈ 0.118 µM)
MIC (Staphylococcus aureus [27]): 0.05 µg/mL (≈ 0.118 µM)
MIC (Staphylococcus aureus [28]): 0.2 µg/mL (≈ 0.471 µM)
MIC (Clostridium tetani): < 0.03 µg/mL
MIC (Cutibacterium acnes): < 0.03 µg/mL
MIC [29]: < 0.012 µg/mL
A (Mus musculus [30]): 22 ug (g of abscess)-1
MIC (Klebsiella pneumoniae): 12.5 µg/mL (≈ 29.4 µM)
MIC [31]: < 0.012 µg/mL
B (Mus musculus [32]): 1.4 ug (g of abscess)-1
B (Mus musculus [33]): 23 ug (g of abscess)-1
A (Mus musculus [34]): 3 ug (g of abscess)-1
A (Mus musculus [35]): 21 ug (g of abscess)-1
MIC [36]: < 0.012 µg/mL
MIC (Staphylococcus aureus [37]): > 25 µg/mL
